Results reported in the M2OR odorant receptor database.

Tests used:
Conditions in all cases: stereoisomer not certain
OR10G2 (Homo sapiens) = target: T1, OR10G2 (Homo sapiens) (UniProt Q8NGC3)
T1 sequence (whole entry): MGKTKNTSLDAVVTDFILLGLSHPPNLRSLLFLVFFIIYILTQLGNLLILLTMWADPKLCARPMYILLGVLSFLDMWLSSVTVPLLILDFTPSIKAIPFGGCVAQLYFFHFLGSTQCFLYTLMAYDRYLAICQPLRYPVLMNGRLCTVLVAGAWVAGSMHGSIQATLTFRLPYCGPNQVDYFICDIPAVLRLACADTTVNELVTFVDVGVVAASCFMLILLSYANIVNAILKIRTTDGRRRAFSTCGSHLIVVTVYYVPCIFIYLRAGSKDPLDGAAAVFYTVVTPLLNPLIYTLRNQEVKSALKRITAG
How it was run: (§1)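 Each receptor–molecule pair is labelled responsive or non-responsive (inactive) according to whether the original authors judged the measured signal statistically different from baseline. The data were taken from the main text and supplementary material of published papers and checked for typos and inconsistencies. Assay methods differed by source, with transient luciferase assays in mammalian cell lines being common.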

OR10G3 (Homo sapiens) = target: T2, OR10G3 (Homo sapiens) (UniProt Q8NGC4)
T2 sequence (whole entry): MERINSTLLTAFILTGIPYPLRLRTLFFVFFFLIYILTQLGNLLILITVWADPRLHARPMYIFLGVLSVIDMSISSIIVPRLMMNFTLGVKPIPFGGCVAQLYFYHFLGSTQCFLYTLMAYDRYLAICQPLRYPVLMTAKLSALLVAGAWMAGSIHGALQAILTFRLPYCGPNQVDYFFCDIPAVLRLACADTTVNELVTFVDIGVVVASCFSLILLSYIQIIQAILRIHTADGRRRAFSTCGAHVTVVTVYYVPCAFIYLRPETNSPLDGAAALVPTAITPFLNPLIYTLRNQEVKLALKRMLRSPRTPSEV
How it was run: as §1

OR10G4 (Homo sapiens) = target: T3, OR10G4 (Homo sapiens) (UniProt Q8NGN3)
T3 sequence (whole entry): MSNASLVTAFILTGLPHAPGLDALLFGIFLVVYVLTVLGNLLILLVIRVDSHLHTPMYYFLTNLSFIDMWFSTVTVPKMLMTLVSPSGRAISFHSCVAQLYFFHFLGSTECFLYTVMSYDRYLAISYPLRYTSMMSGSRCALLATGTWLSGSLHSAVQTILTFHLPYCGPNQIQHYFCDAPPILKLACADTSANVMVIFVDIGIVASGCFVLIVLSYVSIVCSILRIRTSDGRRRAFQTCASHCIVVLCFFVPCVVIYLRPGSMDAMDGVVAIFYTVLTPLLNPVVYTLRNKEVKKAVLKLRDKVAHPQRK
How it was run: as §1

OR10G6 (Homo sapiens) = target: T4, OR10G6 (Homo sapiens) (UniProt Q8NH81)
T4 sequence (whole entry): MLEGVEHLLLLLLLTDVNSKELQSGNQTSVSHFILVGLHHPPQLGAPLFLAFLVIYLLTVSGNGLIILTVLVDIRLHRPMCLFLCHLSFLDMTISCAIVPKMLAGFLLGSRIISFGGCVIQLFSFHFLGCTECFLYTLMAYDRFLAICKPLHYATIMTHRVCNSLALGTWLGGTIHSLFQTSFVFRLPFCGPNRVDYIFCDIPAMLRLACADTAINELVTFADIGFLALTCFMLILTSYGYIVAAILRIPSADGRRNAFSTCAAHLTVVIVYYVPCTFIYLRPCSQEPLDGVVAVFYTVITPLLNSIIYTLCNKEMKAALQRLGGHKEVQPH
How it was run: as §1

OR10G7 (Homo sapiens) = target: T5, OR10G7 (Homo sapiens) (UniProt Q8NGN6)
T5 sequence (whole entry): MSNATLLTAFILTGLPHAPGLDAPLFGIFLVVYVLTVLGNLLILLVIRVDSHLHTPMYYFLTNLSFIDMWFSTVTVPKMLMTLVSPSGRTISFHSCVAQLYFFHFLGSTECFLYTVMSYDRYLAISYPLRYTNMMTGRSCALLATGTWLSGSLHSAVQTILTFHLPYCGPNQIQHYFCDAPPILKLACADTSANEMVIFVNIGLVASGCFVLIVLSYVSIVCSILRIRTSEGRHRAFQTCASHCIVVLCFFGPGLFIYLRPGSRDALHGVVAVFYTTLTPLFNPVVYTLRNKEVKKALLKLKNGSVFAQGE
How it was run: as §1

OR10G8 (Homo sapiens) = target: T6, OR10G8 (Homo sapiens) (UniProt Q8NGN5)
T6 sequence (whole entry): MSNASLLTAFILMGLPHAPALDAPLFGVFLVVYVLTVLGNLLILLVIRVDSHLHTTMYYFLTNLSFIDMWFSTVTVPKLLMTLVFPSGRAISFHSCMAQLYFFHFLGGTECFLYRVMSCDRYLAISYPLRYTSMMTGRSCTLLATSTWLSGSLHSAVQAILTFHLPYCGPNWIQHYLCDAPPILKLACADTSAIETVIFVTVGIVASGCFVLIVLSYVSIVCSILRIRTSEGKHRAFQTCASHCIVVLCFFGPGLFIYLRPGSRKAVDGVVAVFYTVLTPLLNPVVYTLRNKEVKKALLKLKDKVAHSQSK
How it was run: as §1

OR10G9 (Homo sapiens) = target: T7, OR10G9 (Homo sapiens) (UniProt Q8NGN4)
T7 sequence (whole entry): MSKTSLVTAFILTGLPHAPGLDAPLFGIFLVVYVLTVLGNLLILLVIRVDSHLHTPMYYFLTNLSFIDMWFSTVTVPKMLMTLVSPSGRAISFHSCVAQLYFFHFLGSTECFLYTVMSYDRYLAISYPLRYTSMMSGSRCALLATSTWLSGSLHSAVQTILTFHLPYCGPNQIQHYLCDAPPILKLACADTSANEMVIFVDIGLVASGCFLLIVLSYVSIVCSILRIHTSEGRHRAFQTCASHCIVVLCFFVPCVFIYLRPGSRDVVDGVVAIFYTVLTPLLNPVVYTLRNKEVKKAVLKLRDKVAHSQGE
How it was run: as §1

OR10H1 (Homo sapiens) = target: T8, OR10H1 (Homo sapiens) (UniProt Q9Y4A9)
T8 sequence (whole entry): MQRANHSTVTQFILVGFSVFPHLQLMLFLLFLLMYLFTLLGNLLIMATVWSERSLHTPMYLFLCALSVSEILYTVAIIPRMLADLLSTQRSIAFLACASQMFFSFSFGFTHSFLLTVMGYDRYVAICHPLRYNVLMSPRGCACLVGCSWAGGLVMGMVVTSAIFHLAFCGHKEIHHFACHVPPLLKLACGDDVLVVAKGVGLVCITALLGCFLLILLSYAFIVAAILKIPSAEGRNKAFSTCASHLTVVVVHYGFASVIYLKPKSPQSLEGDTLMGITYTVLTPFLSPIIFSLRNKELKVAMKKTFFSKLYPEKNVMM
How it was run: as §1

OR10H2 (Homo sapiens) = target: T9, OR10H2 (Homo sapiens) (UniProt O60403)
T9 sequence (whole entry): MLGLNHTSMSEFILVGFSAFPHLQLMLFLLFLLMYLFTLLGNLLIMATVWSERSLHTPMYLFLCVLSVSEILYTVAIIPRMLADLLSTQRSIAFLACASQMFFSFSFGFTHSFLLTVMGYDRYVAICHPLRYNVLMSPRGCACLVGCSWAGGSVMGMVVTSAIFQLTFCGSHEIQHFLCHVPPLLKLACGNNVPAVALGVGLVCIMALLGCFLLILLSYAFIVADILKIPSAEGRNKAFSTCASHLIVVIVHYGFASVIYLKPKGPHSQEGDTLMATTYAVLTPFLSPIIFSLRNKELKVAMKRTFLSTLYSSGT
How it was run: as §1

OR10H3 (Homo sapiens) = target: T10, OR10H3 (Homo sapiens) (UniProt O60404)
T10 sequence (whole entry): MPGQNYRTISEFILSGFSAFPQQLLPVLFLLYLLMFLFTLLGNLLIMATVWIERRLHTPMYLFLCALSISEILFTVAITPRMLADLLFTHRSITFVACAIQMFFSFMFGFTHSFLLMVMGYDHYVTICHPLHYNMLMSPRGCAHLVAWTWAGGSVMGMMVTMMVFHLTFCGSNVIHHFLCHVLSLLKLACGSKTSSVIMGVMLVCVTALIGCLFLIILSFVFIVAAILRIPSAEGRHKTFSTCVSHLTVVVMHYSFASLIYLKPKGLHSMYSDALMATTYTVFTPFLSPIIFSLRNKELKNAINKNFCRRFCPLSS
How it was run: as §1

OR10H4 (Homo sapiens) = target: T11, OR10H4 (Homo sapiens) (UniProt Q8NGA5)
T11 sequence (whole entry): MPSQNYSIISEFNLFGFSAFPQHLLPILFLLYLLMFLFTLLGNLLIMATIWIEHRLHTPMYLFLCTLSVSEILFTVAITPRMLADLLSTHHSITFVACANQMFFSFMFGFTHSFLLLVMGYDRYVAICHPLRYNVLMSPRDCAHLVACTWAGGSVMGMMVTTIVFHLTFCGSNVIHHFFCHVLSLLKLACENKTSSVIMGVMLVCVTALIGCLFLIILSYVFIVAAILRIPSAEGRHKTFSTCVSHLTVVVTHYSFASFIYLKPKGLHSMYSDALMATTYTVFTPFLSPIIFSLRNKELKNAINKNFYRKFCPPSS
How it was run: as §1

OR10H5 (Homo sapiens) = target: T12, OR10H5 (Homo sapiens) (UniProt Q8NGA6)
T12 sequence (whole entry): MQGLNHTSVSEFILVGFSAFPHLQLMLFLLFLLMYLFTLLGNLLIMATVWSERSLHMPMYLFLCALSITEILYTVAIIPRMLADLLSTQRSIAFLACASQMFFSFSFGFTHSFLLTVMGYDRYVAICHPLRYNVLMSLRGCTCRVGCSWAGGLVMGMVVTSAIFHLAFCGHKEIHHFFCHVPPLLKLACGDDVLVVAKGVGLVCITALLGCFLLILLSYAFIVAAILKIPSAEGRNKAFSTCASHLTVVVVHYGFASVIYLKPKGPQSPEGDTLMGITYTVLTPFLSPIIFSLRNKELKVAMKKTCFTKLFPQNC
How it was run: as §1

OR10J1 (Homo sapiens) = target: T13, OR10J1 (Homo sapiens) (UniProt P30954)
T13 sequence (whole entry): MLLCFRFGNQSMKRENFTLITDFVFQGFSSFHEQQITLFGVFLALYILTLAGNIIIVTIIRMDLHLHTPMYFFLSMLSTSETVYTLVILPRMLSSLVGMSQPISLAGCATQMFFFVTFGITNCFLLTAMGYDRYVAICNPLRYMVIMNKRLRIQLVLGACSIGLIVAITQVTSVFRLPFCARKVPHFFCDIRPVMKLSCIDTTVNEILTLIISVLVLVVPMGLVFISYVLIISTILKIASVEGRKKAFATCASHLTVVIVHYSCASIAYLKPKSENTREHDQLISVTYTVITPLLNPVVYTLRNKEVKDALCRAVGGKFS
How it was run: as §1

OR10J3 (Homo sapiens) = target: T14, OR10J3 (Homo sapiens) (UniProt Q5JRS4)
T14 sequence (whole entry): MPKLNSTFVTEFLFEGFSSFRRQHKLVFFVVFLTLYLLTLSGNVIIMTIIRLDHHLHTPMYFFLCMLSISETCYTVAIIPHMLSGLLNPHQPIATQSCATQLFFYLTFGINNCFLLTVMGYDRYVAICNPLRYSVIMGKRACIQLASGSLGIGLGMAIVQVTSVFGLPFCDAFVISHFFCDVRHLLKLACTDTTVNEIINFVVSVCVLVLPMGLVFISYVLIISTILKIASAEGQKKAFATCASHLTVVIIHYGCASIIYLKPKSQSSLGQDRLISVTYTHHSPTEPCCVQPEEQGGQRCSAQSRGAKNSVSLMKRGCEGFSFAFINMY
How it was run: as §1

OR10J5 (Homo sapiens) = target: T15, OR10J5 (Homo sapiens) (UniProt Q8NHC4)
T15 sequence (whole entry): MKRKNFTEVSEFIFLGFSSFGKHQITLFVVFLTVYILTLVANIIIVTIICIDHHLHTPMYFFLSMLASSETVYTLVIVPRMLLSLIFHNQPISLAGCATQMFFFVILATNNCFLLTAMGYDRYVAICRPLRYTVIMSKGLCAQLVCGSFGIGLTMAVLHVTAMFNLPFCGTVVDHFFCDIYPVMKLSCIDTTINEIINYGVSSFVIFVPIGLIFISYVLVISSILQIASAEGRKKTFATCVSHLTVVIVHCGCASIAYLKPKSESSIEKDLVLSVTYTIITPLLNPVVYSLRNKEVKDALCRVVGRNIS
How it was run: as §1

OR10K1 (Homo sapiens) = target: T16, OR10K1 (Homo sapiens) (UniProt Q8NGX5)
T16 sequence (whole entry): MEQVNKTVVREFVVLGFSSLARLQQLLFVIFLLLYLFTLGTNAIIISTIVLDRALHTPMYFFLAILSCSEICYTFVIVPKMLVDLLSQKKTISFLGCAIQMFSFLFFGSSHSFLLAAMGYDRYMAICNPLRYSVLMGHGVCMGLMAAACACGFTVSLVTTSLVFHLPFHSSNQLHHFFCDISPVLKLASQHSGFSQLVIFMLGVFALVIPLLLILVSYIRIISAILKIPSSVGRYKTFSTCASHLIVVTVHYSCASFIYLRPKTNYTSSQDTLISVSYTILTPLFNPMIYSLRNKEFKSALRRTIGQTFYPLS
How it was run: as §1

OR10P1 (Homo sapiens) = target: T17, OR10P1 (Homo sapiens) (UniProt Q8NGE3)
T17 sequence (whole entry): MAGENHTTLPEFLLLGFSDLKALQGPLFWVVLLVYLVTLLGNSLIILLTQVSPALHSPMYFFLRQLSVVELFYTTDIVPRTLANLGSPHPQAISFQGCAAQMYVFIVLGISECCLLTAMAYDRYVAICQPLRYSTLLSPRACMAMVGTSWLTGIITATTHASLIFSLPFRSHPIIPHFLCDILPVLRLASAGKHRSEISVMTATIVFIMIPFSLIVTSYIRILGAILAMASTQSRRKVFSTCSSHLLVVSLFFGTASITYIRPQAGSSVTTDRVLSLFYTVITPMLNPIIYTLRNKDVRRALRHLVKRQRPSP
How it was run: as §1

OR10Q1 (Homo sapiens) = target: T18, OR10Q1 (Homo sapiens) (UniProt Q8NGQ4)
T18 sequence (whole entry): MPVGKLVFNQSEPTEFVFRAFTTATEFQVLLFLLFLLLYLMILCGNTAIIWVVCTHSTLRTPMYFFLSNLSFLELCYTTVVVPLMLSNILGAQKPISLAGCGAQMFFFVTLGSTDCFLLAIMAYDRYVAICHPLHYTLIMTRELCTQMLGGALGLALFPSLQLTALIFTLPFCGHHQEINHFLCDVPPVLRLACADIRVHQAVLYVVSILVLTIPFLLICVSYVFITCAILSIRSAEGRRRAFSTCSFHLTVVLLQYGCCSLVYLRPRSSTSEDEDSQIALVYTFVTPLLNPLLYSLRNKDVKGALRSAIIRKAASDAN
How it was run: as §1

Measured: odorant receptor agonist call;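 also: active if original authors judged signal statistically different from baseline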

CC1=NC(C)C(C)S1 (centres undefined)
inactive: all assays above

c1ccccc1
inactive: OR10H1 (Homo sapiens) | OR10J5 (Homo sapiens)

CC1=C(O)C(=O)C(C)O1 (centres undefined)
inactive: all assays above

CCC(=O)O
inactive: OR10J5 (Homo sapiens)
